The results in this text go back to the RNAGym collection of RNA variant scans (doi:10.1126/science.aae0568).

This sample holds only a part of the variants without activity.

Sequences and labels used below:
B1: tRNA (parent)
chain: GUUCCGUUGGCGUAAUGGUAACGCGUCUCCCUCCUAAGGAGAAGACUGCGGGUUCGAGUCCCGUACGGAACG

In this data set the parent is B1. Briefly: yeast fitness relative to wild type (ratio to wild type); higher = fitter; tRNA-Arg(CCU), competitive growth, 37 C, YPD. The method, boiled down:
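Variants of the tRNA-Arg(CCU) gene were chemically synthesised with a 3% per-site mutation rate across 69 sites and placed at the native genomic locus in Saccharomyces cerevisiae. Six parallel replicates of the pooled strains were competed in YPD at 37°C for 24 hours, and gene amplicons from the start and end populations were read by 100-nucleotide paired-end sequencing. Darwinian fitness relative to wild type was derived from changes in genotype frequencies. Genotypes required ≥ 100 starting reads, and estimates < 0.5 were set to 0.5.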
GUUCCGUUGGCGUAAUGGUUACGCGUCUCUCUCCUAAGCAGAAGGCUGCGGGUUCGAGUCCCGUACGACACG [A20U C30U G39C A45G G68A A69C]: the yeast fitness is not above 0.5. In the case of GUUCCGUUGGCGUAAUGGUUACGCGUCUCCCUCCUAAGGAGAAGACUGUGGGUUCGAGUCCCGUACGGAACG [A20U C49U], the yeast fitness amounted to 0.899. The figure for GUUCCGUUGGCGUAAUGGUUACGCGUCUCCCUCCUAAGGAGAAGACUGAGGGUUCGAGUCCCGUACGGAACG [A20U C49A] is 0.708; for GUUCCGUUGGCGUAAUGGUUACGCGUCUCCCUCCUAAGGAGAAGAUUGCGGGUUCGAGUCCCGUACGGAUCG [A20U C46U A70U] it is 0.79. As for GUUCCGUUGGCGUAAUGGUUACGCGUCUUCCUCCUAAGGAGAAGACUGCGGGUUCGAGUCCAGUACGGAACG [A20U C29U C62A], the yeast fitness worked out at 0.543. Consider GUUCCGUUGGCGUAAUGGUUACGCGUCUCCCUCUUAAGGUGAAGACUGCGGGUUCGAGUCCCGUACGGAACG [A20U C34U A40U], for which the yeast fitness was not above 0.5.

In the case of GUUCCGUUGGCGUAAUGGUUACGCGUCUCCCUCGUAAGGAGAAGACUCCGGGUUCGAGCCCCGUACGGAACG [A20U C34G G48C U59C], the yeast fitness came out at 0.548. Under GUUCCGUUGGCGUAAUGGUUACGCGUCUCGCUCCUAAGGAGAAGACUGCGGGUUCGAGUCCCAUACGGAACG [A20U C30G G63A] stands not above 0.5; under GUUCCGUUGGCGUAAUGGUUACGCGUCUCCCUCGUAAGGAGGUGACUGCGGGUUCGAGUCCCGUGCGGAUCG [A20U C34G A42G A43U A65G A70U], not above 0.5; under GUUCCGUUGGCGUAAUGGUUACGCGUCUGCCUUCUAAGGAGAAGACUGCGGGUUCGAGUCCCGUCUGGAACG [A20U C29G C33U A65C C66U], not above 0.5. The figure for GUUCCGUUGGCGUAAUGGUUACGCGUCUUGCUCAAAAGGAGAAGACUGCGGGUUCGAGUCCCGUAAGGAACG [A20U C29U C30G C34A U35A C66A] is not above 0.5. With GUUCCGUUGGCGUAAUGGUUACGCGUCUCCCUCCUAAGGAGAAGACUGCGGGUUCGAGUCUCGUACUGAACG [A20U C61U G67U], the yeast fitness is not above 0.5. Under GUUCCGUUGGCGUAAUGGUUACGCGUCUCCCUCGUAACGAGAAGACUGCCGGUUCGAGUACCGUACGGACCG [A20U C34G G38C G50C C60A A70C] stands not above 0.5; under GUUCCGUUGGCGUAAUGGUUACGCGUCUCCCUCGUAAGGAGGUGACUGCGGGUUCGAGUCCCAUGCGGAACG [A20U C34G A42G A43U G63A A65G], not above 0.5; under GUUCCGUUGGCGUAAUGGUUACGCGUCUCCCUCCUAAGGAGAAGACUGCGGGUUGGAGUCCUGUACGGAACG [A20U C55G C62U], 0.508.

GUUCCGUUGGCGUAAUGGUUACGCGUCUCCGUCCUAAAGAGAAGACUGCGGGUUCGAGUCACAUACGGAACG [A20U C31G G38A C61A G63A]: the yeast fitness was not above 0.5. Under GUUCCGUUGGCGUAAUGGUUACGCGUCUUCCUCCUAAGGACAAAACUGCGGGUUCGUGUCCCGUACGGAACG [A20U C29U G41C G44A A57U] stands 0.805; under GUUCCGUUGGCGUAAUGGUUACGCGUCUCCGUCCUAAGGAGAAGACUGCGGGUUGGAGUGCCGUAUGGAACG [A20U C31G C55G C60G C66U], not above 0.5. Under GUUCCGUUGGCGUAAUGGUUACGCGUCUCCCUCAUAAGGAGAAGACUGCGGGUUCGAGUCCCGUACAGAACG [A20U C34A G67A] stands not above 0.5.

On to GUUCCGUUGGCGUAAUGGUUACGCGUCUCCCUCGUAAGGAGGUGACUGCGGGUUCGAGUCCCGUACAGAACG [A20U C34G A42G A43U G67A], for which the yeast fitness was not above 0.5. The figure for GUUCCGUUGGCGUAAUGGUUACGCGUCUCCCUCGUAAGGAGAAGACUCCGGGUUCGAGCCUCGUACGGAACG [A20U C34G G48C U59C C61U] is 0.791; for GUUCCGUUGGCGUAAUGGUUACGCGUCUCCCUCCUAAGGAGAAGACUGUGGGUUCGAGUCCCGUACGGUACG [A20U C49U A69U] it is 0.683; for GUUCCGUUGGCGUAAUGGUUACGCGUCUCCAUCCUAAGGAGAAGACUGCGGGUUCGAGUCCCGUACGGCACG [A20U C31A A69C] it is 0.624. With GUUCCGUUGGCGUAAUGGUUACGCGUCUCCCUCCUAAGGAGAAGAGUGCGGGUUCGAGUCCCGUACGGAACG [A20U C46G], the yeast fitness was found to be 1.07. Consider GUUCCGUUGGCGUAAUGGUUACGCGUCUCCCUCCUAAGGAGAAGACUGCGGGUUUGAGUCCCGUACGGAACG [A20U C55U], for which the yeast fitness came out at 0.76. Regarding GUUCCGUUGGCGUAAUGGUUACGCGUCUCCCUCCUAAGGAGAAGACUGCGGGUUGGAGUCCCGUACGGAACG [A20U C55G], the yeast fitness stood at 0.669. As to GUUCCGUUGGCGUAAUGGUUACGCGUCUUUCUCCUAAGGAGAAGACUGCGGGUUCGAGACCCGUACAGAACG [A20U C29U C30U U59A G67A], the yeast fitness is not above 0.5.

GUUCCGUUGGCGUAAUGGUUACGCGUCUCCAUGCUAAGGAGAAGACCGCGGGUUCGAGUACCGUACGGAACG [A20U C31A C33G U47C C60A]: the yeast fitness was not above 0.5. The figure for GUUCCGUUGGCGUAAUGGUUACGCGUCUCUCUCCUAAGGAGAAGACUGCGGGUUCGAGUCCCGUACGGAACG [A20U C30U] is 0.783. Consider GUUCCGUUGGCGUAAUGGUUACGCGUCUCCCUCAUAAGGAGAAGACUGCGGGUUCGAGACCCGUACGGAACG [A20U C34A U59A], for which the yeast fitness stood at 0.538. Regarding GUUCCGUUGGCGUAAUGGUUACGCGUCUCCCUCCUAAGGAGAAGAUUGCGGGUUCGAGUCCCAUACGGAACG [A20U C46U G63A], the yeast fitness was 0.777.

Turning to GUUCCGUUGGCGUAAUGGUUACGCGUCUCCCUCAUAAGGACAAGACUGCGGGUUCCAGUCCCGUACGGAACG [A20U C34A G41C G56C], the yeast fitness is not above 0.5. GUUCCGUUGGCGUAAUGGUUACGCGUCUCGCUCCUAAGGAGAAGACUGCGGGUUCGAGUCCCGUACGGCACG [A20U C30G A69C]: the yeast fitness was determined as 0.597. Under GUUCCGUUGGCGUAAUGGUUACGCGUCUCCCUCAUAAGGAGAAGACUGUGGGUUCGACUCCAGUACGGCACG [A20U C34A C49U G58C C62A A69C] stands not above 0.5; under GUUCCGUUGGCGUAAUGGUUACGCGUCUCCUUCCUAAGGAGAAGACUGCGGGUUCGAGUCCCGUACGGAACG [A20U C31U], 0.926. As to GUUCCGUUGGCGUAAUGGUUACGCGUCUCCAUCCUAAGGAGAAGACUGCGGGUUCGAGUCCCGUACGGAACG [A20U C31A], the yeast fitness is 0.803. Consider GUUCCGUUGGCGUAAUGGUUACGCGUCUCGCUUCUAAGGAGAAGACUGCGGGUUCGACUCCCGUACGGAACG [A20U C30G C33U G58C], for which the yeast fitness was not above 0.5.
